In ChEMBL document CHEMBL3232885, “Synthesis, characterization and pharmacological screening of some novel 5-imidazopyrazole incorporated polyhydroquinoline derivatives” (Eur J Med Chem, 2014):
≈ marks a conversion by molar mass, not a printed value.

Tests used:
[1] = tested on: Streptococcus pneumoniae; assay: Antibacterial activity against Streptococcus pneumoniae MTCC 1936 assessed as growth inhibition after 24 to 48 hrs by broth microdilution method; format: functional
Summary of the method: (§1)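 Bacteria were grown in Mueller-Hinton broth with inoculum adjusted to 10⁸ CFU mL⁻¹ by turbidity. Compounds were serially diluted in 2% aqueous DMSO and incubated at 37 °C overnight. Growth was checked by subculture at 24 and 48 h. MIC was taken as the highest dilution with no turbidity after spot subculture.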

[2] = tested on: Bacillus subtilis; assay: Antibacterial activity against Bacillus subtilis MTCC 441 assessed as growth inhibition after 24 to 48 hrs by broth microdilution method; format: functional; summary of the method: as §1
[3] = tested on: Clostridium tetani; assay: Antibacterial activity against Clostridium tetani MTCC 449 assessed as growth inhibition after 24 to 48 hrs by broth microdilution method; format: functional
[4] = tested on: Escherichia coli; assay: Antibacterial activity against Escherichia coli MTCC 443 assessed as growth inhibition after 24 to 48 hrs by broth microdilution method; format: functional; summary of the method: as §1
[5] = tested on: Salmonella typhi; assay: Antibacterial activity against Salmonella typhi MTCC 98 assessed as growth inhibition after 24 to 48 hrs by broth microdilution method; format: functional, Salmonella enterica subsp. enterica serovar Typhi; conditions: Salmonella enterica
[6] = tested on: Vibrio cholerae; assay: Antibacterial activity against Vibrio cholerae MTCC 3906 assessed as growth inhibition after 24 to 48 hrs by broth microdilution method; format: functional
[7] = tested on: Candida albicans; assay: Antifungal activity against Candida albicans MTCC 227 assessed as growth inhibition after 24 to 48 hrs by broth microdilution method; format: functional
Summary of the method: (§2)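 Fungal nutrition used Sabouraud Dextrose broth with inoculum at 10⁸ CFU mL⁻¹ by turbidity. Serial compound dilutions were made in 2% DMSO in water. Growth was noted on subculture after 24 and 48 h. MIC was taken as the highest dilution preventing visible turbidity after spot subculture.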

[8] = tested on: Aspergillus fumigatus; assay: Antifungal activity against Aspergillus fumigatus MTCC 3008 assessed as growth inhibition after 24 to 48 hrs by broth microdilution method; format: functional; summary of the method: as §2
[9] = tested on: Mycobacterium tuberculosis; assay: Antitubercular activity against Mycobacterium tuberculosis H37Rv assessed as inhibition of colony formation at 250 ug/mL after 2 to 4 weeks by Lowensteine-Jensen method relative to control; format: functional
[10] = tested on: Mycobacterium tuberculosis; assay: Antitubercular activity against Mycobacterium tuberculosis H37Rv assessed as inhibition of colony formation at 100 ug/mL after 2 to 4 weeks by Lowensteine-Jensen method relative to control; format: functional
[11] = tested on: Plasmodium falciparum; assay: Antimalarial activity against chloroquine/quinine sensitive Plasmodium falciparum assessed as parasite growth inhibition after 48 hrs; format: functional, organism-based

Molecule | MIC [1] [µg/mL] | MIC [2] [µg/mL] | MIC [3] [µg/mL] | MIC [4] [µg/mL] | MIC [5] [µg/mL] | MIC [6] [µg/mL] | MIC [7] [µg/mL] | MIC [8] [µg/mL] | inhibition at 250 µg/mL [9] [%] | inhibition at 100 µg/mL [10] [%] | IC50 [11] [µg/mL]
Cc1nn(-c2ccccc2)c(-n2ccnc2)c1C1C(C(N)=O)=C(N)N(c2ccc(Cl)cc2)C2=C1C(=O)CC(C)(C)C2 (stereo not given) | 200 (≈ 352 µM) | 200 (≈ 352 µM) | 200 (≈ 352 µM) | 250 (≈ 440 µM) | 250 (≈ 440 µM) | 500 (≈ 880 µM) | 250 (≈ 440 µM) | 1000 (≈ 1760 µM) | 75 | 66 | 0.059 (≈ 0.104 µM)
NYSTATIN |  |  |  |  |  |  | 100 | 500 |  |  | 
Cc1nn(-c2ccccc2)c(-n2ccnc2)c1C1C(C#N)=C(N)N(c2ccccc2O)C2=C1C(=O)CC(C)(C)C2 (stereo not given) | 125 (≈ 235 µM) | 100 (≈ 188 µM) | 200 (≈ 376 µM) | 250 (≈ 470 µM) | 250 (≈ 470 µM) | 125 (≈ 235 µM) | 1000 (≈ 1880 µM) | 500 (≈ 941 µM) | 45 | 38 | 0.71 (≈ 1.34 µM)
CCOC(=O)C1=C(N)N(c2cccc(O)c2)C2=C(C(=O)CC(C)(C)C2)C1c1c(C)nn(-c2ccccc2)c1-n1ccnc1 (stereo not given) | 200 (≈ 346 µM) | 500 (≈ 864 µM) | 250 (≈ 432 µM) | 200 (≈ 346 µM) | 200 (≈ 346 µM) | 125 (≈ 216 µM) | 250 (≈ 432 µM) | 1000 (≈ 1730 µM) | 12 | 9 | 0.072 (≈ 0.124 µM)
Cc1nn(-c2ccccc2)c(-n2ccnc2)c1C1C(C#N)=C(N)N(c2ccc(O)cc2)C2=C1C(=O)CC(C)(C)C2 (stereo not given) | 200 (≈ 376 µM) | 250 (≈ 470 µM) | 500 (≈ 941 µM) | 200 (≈ 376 µM) | 250 (≈ 470 µM) | 250 (≈ 470 µM) | 500 (≈ 941 µM) | 1000 (≈ 1880 µM) | 94 | 94 | 1.23 (≈ 2.31 µM)
O=C(O)c1cn(C2CC2)c2cc(N3CCNCC3)c(F)cc2c1=O [CIPROFLOXACIN] |  | 100 (≈ 302 µM) |  |  | 10 (≈ 30.2 µM) | 50 (≈ 151 µM) |  |  |  |  | 
C=C[C@H]1CN2CC[C@H]1C[C@H]2[C@H](O)c1ccnc2ccc(OC)cc12 [QUININE] |  |  |  |  |  |  |  |  |  |  | 0.268 (≈ 0.826 µM)
Cc1nn(-c2ccccc2)c(-n2ccnc2)c1C1C(C(N)=O)=C(N)N(c2cccc(O)c2)C2=C1C(=O)CC(C)(C)C2 (stereo not given) | 125 (≈ 227 µM) | 200 (≈ 364 µM) | 200 (≈ 364 µM) | 125 (≈ 227 µM) | 200 (≈ 364 µM) | 200 (≈ 364 µM) | 500 (≈ 910 µM) | 500 (≈ 910 µM) | 84 | 75 | 0.57 (≈ 1.04 µM)
CO[C@H]1/C=C/O[C@@]2(C)Oc3c(C)c(O)c4c(O)c(c(/C=N/N5CCN(C)CC5)c(O)c4c3C2=O)NC(=O)/C(C)=C\C=C\[C@H](C)[C@H](O)[C@@H](C)[C@@H](O)[C@@H](C)[C@H](OC(C)=O)[C@@H]1C [RIFAMPIN] |  |  |  |  |  |  |  |  | 98 | 98 | 
Cc1ccc(N2C(N)=C(C#N)C(c3c(C)nn(-c4ccccc4)c3-n3ccnc3)C3=C2CC(C)(C)CC3=O)cc1 (stereo not given) | 125 (≈ 236 µM) | 100 (≈ 189 µM) | 100 (≈ 189 µM) | 200 (≈ 378 µM) | 62.5 (≈ 118 µM) | 250 (≈ 472 µM) | 1000 (≈ 1890 µM) | 1000 (≈ 1890 µM) | 90 | 80 | 1.07 (≈ 2.03 µM)
Cc1nn(-c2ccccc2)c(-n2ccnc2)c1C1C(C#N)=C(N)N(c2ccccc2)C2=C1C(=O)CC(C)(C)C2 (stereo not given) | 500 (≈ 970 µM) | 250 (≈ 485 µM) | 500 (≈ 970 µM) | 100 (≈ 194 µM) | 125 (≈ 242 µM) | 100 (≈ 194 µM) | 1000 (≈ 1940 µM) | 500 (≈ 970 µM) | 33 | 28 | 1.08 (≈ 2.1 µM)
Cc1nn(-c2ccccc2)c(-n2ccnc2)c1C1C(C(N)=O)=C(N)N(c2ccc(O)cc2)C2=C1C(=O)CCC2 (stereo not given) | 250 (≈ 479 µM) | 200 (≈ 383 µM) | 200 (≈ 383 µM) | 200 (≈ 383 µM) | 100 (≈ 192 µM) | 500 (≈ 959 µM) | 1000 (≈ 1920 µM) | 1000 (≈ 1920 µM) | 67 | 60 | 0.033 (≈ 0.0633 µM)
O=C(N[C@H](CO)[C@H](O)c1ccc([N+](=O)[O-])cc1)C(Cl)Cl [CHLORAMPHENICOL] | 100 (≈ 309 µM) | 50 (≈ 155 µM) | 25 (≈ 77.4 µM) | 10 (≈ 30.9 µM) | 50 (≈ 155 µM) | 50 (≈ 155 µM) |  |  |  |  | 
COC1=CC(=O)C[C@@H](C)[C@]12Oc1c(Cl)c(OC)cc(OC)c1C2=O [GRISEOFULVIN] |  |  |  |  |  |  | 100 (≈ 283 µM) | 100 (≈ 283 µM) |  |  | 
CCOC(=O)C1=C(N)N(c2ccccc2)C2=C(C(=O)CC(C)(C)C2)C1c1c(C)nn(-c2ccccc2)c1-n1ccnc1 (stereo not given) | 500 (≈ 889 µM) | 250 (≈ 444 µM) | 200 (≈ 355 µM) | 250 (≈ 444 µM) | 200 (≈ 355 µM) | 125 (≈ 222 µM) | 250 (≈ 444 µM) | 500 (≈ 889 µM) | 45 | 37 | 1.47 (≈ 2.61 µM)
CCn1cc(C(=O)O)c(=O)c2cc(F)c(N3CCNCC3)cc21 [NORFLOXACIN] | 250 (≈ 783 µM) | 25 (≈ 78.3 µM) | 25 (≈ 78.3 µM) | 50 (≈ 157 µM) | 50 (≈ 157 µM) | 50 (≈ 157 µM) |  |  |  |  | 
CCOC(=O)C1=C(N)N(c2ccc(OC)cc2)C2=C(C(=O)CC(C)(C)C2)C1c1c(C)nn(-c2ccccc2)c1-n1ccnc1 (stereo not given) | 100 (≈ 169 µM) | 125 (≈ 211 µM) | 250 (≈ 422 µM) | 100 (≈ 169 µM) | 200 (≈ 337 µM) | 250 (≈ 422 µM) | 1000 (≈ 1690 µM) | 1000 (≈ 1690 µM) | 25 | 20 | 1.49 (≈ 2.51 µM)
Cc1nn(-c2ccccc2)c(-n2ccnc2)c1C1C(C(N)=O)=C(N)N(c2ccccc2)C2=C1C(=O)CC(C)(C)C2 (stereo not given) | 200 (≈ 375 µM) | 125 (≈ 234 µM) | 125 (≈ 234 µM) | 200 (≈ 375 µM) | 250 (≈ 468 µM) | 250 (≈ 468 µM) | 250 (≈ 468 µM) | 1000 (≈ 1870 µM) | 7 | 4 | 0.62 (≈ 1.16 µM)
CCOC(=O)C1=C(N)N(c2ccc(C)cc2)C2=C(C(=O)CC(C)(C)C2)C1c1c(C)nn(-c2ccccc2)c1-n1ccnc1 (stereo not given) | 100 (≈ 173 µM) | 250 (≈ 434 µM) | 250 (≈ 434 µM) | 125 (≈ 217 µM) | 100 (≈ 173 µM) | 100 (≈ 173 µM) | 1000 (≈ 1730 µM) | > 1000 | 12 | 6 | 1.79 (≈ 3.1 µM)
CC1(C)S[C@@H]2[C@H](NC(=O)[C@H](N)c3ccccc3)C(=O)N2[C@H]1C(=O)O [AMPICILLIN] | 100 (≈ 286 µM) | 100 (≈ 286 µM) | 100 (≈ 286 µM) | 10 (≈ 28.6 µM) | 10 (≈ 28.6 µM) | 50 (≈ 143 µM) |  |  |  |  | 
